The values that follow come from ChEMBL document CHEMBL1151979, “Antiallergic potential on RBL-2H3 cells of some phenolic constituents of Zingiber officinale (ginger)” (J Nat Prod, 2009).

For data set [1], the system named is RBL-2H3. Briefly: Antiallergic activity in mIgE-DNP and DNP-BSA-stimulated rat RBL2H3 cells assessed as inhibition of beta-hexosaminidase release at 1 uM pretreated before mIgE-DNP challenge measured after 24 hrs relative to control. Format: functional. Summed up: (§1)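 RBL-2H3 cells (DMEM, 10% FBS) seeded at 1 × 10^5/well and left 4-6 h at 37 °C to adhere. Compound was added at final concentrations for various pretreatment times, then mIgE-DNP was added for 16 h. Cells were washed in Tyrode's buffer (pH 7.4, 1 mg/mL BSA) and challenged with DNP-BSA 1 µg/mL for 1 h at 37 °C. Supernatant was incubated with p-NAG in citrate pH 4.5 for 1 h at 37 °C and read at A405. Inhibition was calculated against Triton X-100 total-release and spontaneous-release controls.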

The subject of data set [2] is RBL-2H3. The experiment in a line: Antiallergic activity in mIgE-DNP and DNP-BSA-stimulated rat RBL2H3 cells assessed as inhibition of beta-hexosaminidase release at 100 uM pretreated before mIgE-DNP challenge measured after 12 hrs. The class given is functional, cell-based. Summed up:
as §1

Data set [3] is described as follows: Cytotoxicity against rat RBL2H3 cells after 12 hrs by MTT assay. Particulars: RBL-2H3, 12 h. The class given is cell-based. Summed up: (§2)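 MTT viability assay in RBL-2H3 cells grown to 70-80% confluence and then exposed to compound; untreated and ≤0.5% DMSO cultures served as controls. MTT stock 5 mg/mL was diluted 1:10 into medium 3 h before the end of exposure, then incubated 2 h at 37 °C. Formazan was dissolved in DMSO and read at 600 nm. Viability is given as % of control OD, ≥3 repeats, and IC50 was derived from this.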
On the technique in general: Tetrazolium assays rely on reduction of a dye to a coloured formazan, in cell work by metabolically active cells.

Data set [4] deals with RBL-2H3. Briefly: Antiallergic activity in mIgE-DNP and DNP-BSA-stimulated rat RBL2H3 cells assessed as inhibition of beta-hexosaminidase release at 200 uM pretreated before mIgE-DNP challenge measured after 24 hrs relative to control. The class given is functional. Summed up:
as §1

For data set [5], the system named is RBL-2H3. Briefly: Antiallergic activity in mIgE-DNP and DNP-BSA-stimulated rat RBL2H3 cells assessed as inhibition of beta-hexosaminidase release at 100 uM pretreated before mIgE-DNP challenge measured after 48 hrs relative to control. The class given is functional. Summed up: as §1
Data set [6] deals with RBL-2H3. The experiment in a line: Antiallergic activity in mIgE-DNP and DNP-BSA-stimulated rat RBL2H3 cells assessed as inhibition of beta-hexosaminidase release at 200 uM pretreated before mIgE-DNP challenge measured after 48 hrs relative to control. Format: functional. Summed up: as §1
The subject of data set [7] is RBL-2H3. Briefly: Antiallergic activity in mIgE-DNP and DNP-BSA-stimulated rat RBL2H3 cells assessed as inhibition of beta-hexosaminidase release at 200 uM pretreated before mIgE-DNP challenge measured after 12 hrs. The class given is functional, cell-based. Summed up: as §1
The subject of data set [8] is RBL-2H3. The experiment in a line: Antiallergic activity in mIgE-DNP and DNP-BSA-stimulated rat RBL2H3 cells assessed as inhibition of beta-hexosaminidase release at 1 uM pretreated before mIgE-DNP challenge measured after 48 hrs relative to control. The class given is functional. The procedure, abridged: as §1
Data set [9] is described as follows: Cytotoxicity against rat RBL2H3 cells at 200 uM after 12 hrs by MTT assay. Format: cell-based. Conditions: rbl-2h3, 12 h. The procedure, abridged: as §2
Data set [10] has as its system RBL-2H3. The experiment in a line: Antiallergic activity in mIgE-DNP and DNP-BSA-stimulated rat RBL2H3 cells assessed as inhibition of beta-hexosaminidase release at 1 uM pretreated before mIgE-DNP challenge measured after 12 hrs relative to control. The class given is functional. The procedure, abridged: as §1
In data set [11] the test system is RBL-2H3. Briefly: Antiallergic activity in mIgE-DNP and DNP-BSA-stimulated rat RBL2H3 cells assessed as inhibition of beta-hexosaminidase release at 100 uM pretreated before mIgE-DNP challenge measured after 24 hrs relative to control. The class given is functional. The procedure, abridged: as §1
Data set [12] can be described thus: Cytotoxicity against rat RBL2H3 cells at 120 uM after 12 hrs by MTT assay. Format: cell-based. Particulars: rbl-2h3, 12 h. The procedure, abridged:
as §2

The test system of data set [13] is RBL-2H3. The experiment in a line: Antiallergic activity in mIgE-DNP and DNP-BSA-stimulated rat RBL2H3 cells assessed as inhibition of beta-hexosaminidase release pretreated before mIgE-DNP challenge measured after 12 to 48 hrs. The class given is functional, cell-based. Summed up:
as §1

The subject of data set [14] is RBL-2H3. The experiment in a line: Antiallergic activity in mIgE-DNP and DNP-BSA-stimulated rat RBL2H3 cells assessed as inhibition of beta-hexosaminidase release at 200 uM pretreated before mIgE-DNP challenge. Particulars: TDE = time-dependent effect. The class given is functional, cell-based. The procedure, abridged: as §1

pIC50: −log10 of the molar value. Activity calls are given as the source filed them. No cut-off for these calls is given here.

By inhibition is commonly meant the drop in the measured response relative to a control, in per cent. What is called pIC50 is −log10 of the IC50, conventionally taken in molar units. The low end stands for a high IC50, the high end for a low IC50. As for `CCCCC[C@H](O)CC(=O)CCc1ccc(O)c(OC)c1` [GINGEROL], the inhibition at 1 µM with RBL-2H3 [1], with RBL-2H3 [8] and in the data set on RBL-2H3 [10] was 60% throughout. For the same compound, the inhibition entry in the data set with RBL-2H3 [2], with RBL-2H3 [4], in the data set with RBL-2H3 [5], in the data set with RBL-2H3 [6], in the data set on RBL-2H3 [7] and with RBL-2H3 [11] was “Active” each time. The same compound had a pIC50 in data set [3] of 3.73. The Activity result in [9] is reported as “Toxic”.
On to `CCCCCCCCC[C@H](O)CC(=O)CCc1ccc(O)c(OC)c1`, for which the inhibition at 1 µM in the data set on RBL-2H3 [1], in the data set on RBL-2H3 [8] and with RBL-2H3 [10] was 60% throughout. Besides, the inhibition result in the data set on RBL-2H3 [2], in the data set on RBL-2H3 [4], in the data set on RBL-2H3 [5], with RBL-2H3 [6], in the data set with RBL-2H3 [7] and with RBL-2H3 [11] was “Active” in each case. The same compound showed a pIC50 in data set [3] of 3.95. Further, the Activity result in data set [12] is given as “Toxic”.
As to `CCCCC/C=C/C(=O)CCc1ccc(O)c(OC)c1` [SHOGAOL], in [3], the pIC50 was 4.04. In addition, in data set [12], the Activity result is “Toxic”.
With `COc1cc(CCC(=O)CC(O)CCc2ccc(O)c(OC)c2)ccc1O` (stereo not drawn) [HEXAHYDROCURCUMIN], the inhibition result is “Dose-dependent effect” in the data set with RBL-2H3 [13] and “tde” in the data set with RBL-2H3 [14]. Moreover, the pIC50 in data set [3] is 3.82. The Activity result in data set [9] is given as “Toxic”.
Consider `CCCCCC(=O)/C=C(O)/C=C/c1ccc(O)c(OC)c1`, for which the inhibition at 1 µM with RBL-2H3 [1], in the data set with RBL-2H3 [8] and in the data set on RBL-2H3 [10] was 60% in each case. The inhibition entry in the data set on RBL-2H3 [2], with RBL-2H3 [4], in the data set with RBL-2H3 [5], with RBL-2H3 [6], with RBL-2H3 [7] and in the data set with RBL-2H3 [11] was “Active” throughout. Further, in data set [3], the pIC50 was 4.41.
